In ChEMBL document CHEMBL1154181 (J Med Chem, 2009):

Tests used:
Format in all cases: functional
[1] = tested on: Mus musculus; assay: Antinociceptive activity against radiant heat-induced nociception in icv dosed CD1 mouse assessed as increase in tail withdrawal latency measured after 15 to 120 mins postdose by tail flick test
Summary of the method: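 Male CD-1 mice anesthetized with ketamine-xylazine (80 + 10 mg/kg ip). Dosed into the right lateral ventricle (+2 mm ML, −0.3 mm AP to bregma, 2 mm depth). Tail flick with radiant heat, cut-off 15 s. Latency read at 15–120 min as %MPE.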

[2] = tested on: Mus musculus; assay: Antinociceptive activity against radiant heat-induced nociception in po dosed CD1 mouse assessed as increase in tail withdrawal latency measured after 15 to 120 mins postdose by tail flick test
Summary of the method: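 Male CD-1 mice, 25–30 g; oral dosing. Radiant heat focused 3–4 cm from tail tip of hand-restrained mice; tail withdrawal latency recorded, cutoff 15 s at 15 V. Baseline = mean of three readings 15 min apart; latency at 15–120 min.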

[3] = tested on: Mus musculus; assay: Antinociceptive activity against thermal nociception in po dosed CD1 mouse assessed as increase in latency period to elicit jumping or hind paw licking measured after 15 to 90 mins postdose by hot plate method

SMILES: Cc1ccc(N2CCN(CCCn3nc(C)cc(N)c3=O)CC2)cc1
- ED50 [1]: 4.9 µg

SMILES: C=Cc1c(C)nn(CCCN2CCN(c3ccc(OC)cc3)CC2)c(=O)c1N
- ED50 [1]: 12.6 µg

SMILES: C=Cc1c(C)nn(CCN2CCN(c3ccc(OC)cc3)CC2)c(=O)c1N
- ED50 [1]: 11.9 µg

SMILES: C=Cc1c(C)nn(CCCN2CCN(c3cccc(Cl)c3)CC2)c(=O)c1N
- ED50 [1]: 23.7 µg

SMILES: C=Cc1cnn(CCCN2CCN(c3ccc(C)cc3)CC2)c(=O)c1N
- ED50 [1]: 25.1 µg

SMILES: C=Cc1c(C)nn(CCCN2CCN(C)CC2)c(=O)c1N
- ED50 [1]: 8.7 µg

SMILES: C=Cc1c(C)nn(CCCN2CCN(c3cccc(OC)c3)CC2)c(=O)c1N
- ED50 [1]: 72.6 µg

SMILES: C=Cc1c(C)nn(C)c(=O)c1NCCN1CCN(c2ccc(C)cc2)CC1
- ED50 [1]: 24.1 µg

SMILES: C=Cc1c(C)nn(CCCN2CCN(c3ccc(Cl)cc3)CC2)c(=O)c1N
- ED50 [1]: 15.4 µg

SMILES: Cc1ccc(N2CCN(CCCn3nc(C)ccc3=O)CC2)cc1
- ED50 [1]: 13.8 µg

SMILES: C=Cc1c(C)nn(CCN2CCN(c3ccc(C)cc3)CC2)c(=O)c1N
- ED50 [1]: 26.1 µg

SMILES: C=Cc1c(C)nn(CCCN2CCN(c3cccc(C)c3)CC2)c(=O)c1N
- ED50 [1]: 51.55 µg

SMILES: Cc1ccc(N2CCN(CCCn3nc(-c4ccccc4)c(-c4csc(C)n4)c(N)c3=O)CC2)cc1
- ED50 [1]: 48.3 µg

SMILES: CN1CC[C@]23c4c5ccc(O)c4O[C@H]2[C@@H](O)C=C[C@H]3[C@H]1C5 [MORPHINE]
- ED50 [1]: 1.1 µg
- ED50 [2]: 3.5 mg/kg
- ED50 [3]: 6.9 mg/kg

SMILES: Cc1ccc(N2CCN(CCn3nc(-c4ccccc4)c(-c4csc(C)n4)c(N)c3=O)CC2)cc1
- ED50 [1]: 25.1 µg

SMILES: C=Cc1sc(=O)n(CCCN2CCN(c3ccc(C)cc3)CC2)c1C
- ED50 [1]: 5.1 µg

SMILES: Cc1ccc(N2CCN(CCn3nc(C)c(-c4ccn[nH]4)c(N)c3=O)CC2)cc1
- ED50 [1]: 16.9 µg

SMILES: Cc1ccc(N2CCN(CCCn3cc(-c4ccncc4)cc(N)c3=O)CC2)cc1
- ED50 [1]: 7.6 µg

SMILES: C=Cc1c(C)nn(CCCN2CCC(C)CC2)c(=O)c1N
- ED50 [1]: 26.4 µg
